Screening results (PubChem)
Compounds with a hit are over-represented: about 4.7% of the library has one in this group of screens.
ADAM17 inh – ADAM17 inhibitors, primary screen, biochemical, QFRET. Disintegrin and metalloproteinase domain-containing protein 17 (Homo sapiens), P78536. hit rate 0.83% among 370,000. recombinant ADAM17, EDANS/DABCYL FRET peptide cleavage. inhibition, % at 6.95 µM;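 active = inhibition above the mean of compounds lying between control limits plus 3 SD, set per campaign, cut at about 8.5% in these data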;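 also: 0% = DMSO-only wells as the low control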
Target sequence (P78536 215-824 limits assumed): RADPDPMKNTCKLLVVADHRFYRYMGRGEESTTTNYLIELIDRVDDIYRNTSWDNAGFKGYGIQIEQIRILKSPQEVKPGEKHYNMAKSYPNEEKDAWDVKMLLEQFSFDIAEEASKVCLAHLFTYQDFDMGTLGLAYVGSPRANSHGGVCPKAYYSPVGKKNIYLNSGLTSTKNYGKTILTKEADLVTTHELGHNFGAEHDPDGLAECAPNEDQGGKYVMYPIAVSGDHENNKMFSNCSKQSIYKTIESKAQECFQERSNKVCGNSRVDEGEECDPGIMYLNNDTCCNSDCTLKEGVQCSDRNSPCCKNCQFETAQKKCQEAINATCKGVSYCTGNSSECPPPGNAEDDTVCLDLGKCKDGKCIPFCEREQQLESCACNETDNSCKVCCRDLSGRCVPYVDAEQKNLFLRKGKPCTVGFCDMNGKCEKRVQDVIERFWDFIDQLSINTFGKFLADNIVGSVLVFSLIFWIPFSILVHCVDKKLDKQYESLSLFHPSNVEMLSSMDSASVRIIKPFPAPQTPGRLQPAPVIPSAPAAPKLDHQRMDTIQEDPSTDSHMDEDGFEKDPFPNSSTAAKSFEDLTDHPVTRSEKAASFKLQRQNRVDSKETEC
ADAM10 inh – human ADAM10 inhibitors, primary screen, biochemical, QFRET, HTS; Disintegrin and metalloproteinase domain-containing protein 10 (Homo sapiens), O14672; recombinant ADAM10, EDANS/DABCYL FRET peptide cleavage, 3 h; inhibition, % at 7 µM; hit rate 0.62% among 370,000; AID 720582, 2013;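 active = inhibition above a per-campaign cutoff equal to the mean of compounds falling between control-based bounds plus 3 SD, cut at about 20% in these data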;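 also: 0% = DMSO wells while the 100% control is not disclosed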
MPTP inh – mitochondrial permeability transition pore inhibitors, primary screen, biochemical, isolated mouse mitochondria, absorbance; Ca2+ swelling absorbance, 30 min; inhibition, % at 10 µM; hit rate 1.4% among 360,000; AID 602449, 2012;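 active = inhibition of 50% or more, scaled per plate between neutral and stimulator controls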;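 also: 0% = DMSO wells given calcium and 100% = 1 mM EGTA wells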
GRIN3A LBD mod – binders of NR3A ligand-binding domain, primary screen, biophysical, differential scanning fluorimetry, uHTS; Glutamate receptor ionotropic, NMDA 3A (GRIN3A) ligand-binding domain; NR3A LBD differential scanning fluorimetry, Tm shift; 0% = protein alone, 100% = glycine-bound protein; Tm shift relative to glycine control, % at 25 µM; hit rate 2.5% among 340,000; AID 1259313, 2017;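 active = melting temperature shift of at least 10% of the positive control shift, at one fixed dose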
SKN-1 inh – suppressors of acrylamide-induced Pgst-4::GFP reporter in worms, primary screen, SKN-1 inhibitor project, whole organism, uHTS, GFP/RFP fluorescence ratio, strain VP596; C. elegans VP596 Pgst-4::GFP/RFP ratio, 24 h; inhibition, % at 21.8 µM; hit rate 0.49% among 360,000;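 active = interference check ratio from 0.5 to 1.5 plus GFP to RFP signal ratio inhibition reaching or exceeding a fixed threshold, cut at about 30% in these data, passing the limit was not always enough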
MT1-MMP act inh – blockers of MT1-MMP proenzyme processing, primary screen, HT1080 RFP-PRO-GFP cells, GFP/RFP fluorescence; GFP/RFP ratio change, % at 20 µM; AID 651647, 2012; Matrix metalloproteinase-14 (Homo sapiens), P50281; GFP/RFP ratio fluorescence, overnight; percent of plate control window, DMSO zero; hit rate 0.061% among 360,000;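 active = GFP/RFP ratio change of at least 30% with cell ATP level not reduced by more than half and red fluorescence within 50% of control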
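Assay system: HT1080 RFP-PRO-GFP cells. Benchmarks: DMSO vehicle wells and RFP-L50D-GFP reporter cell wells. Times: overnight cell settling, then overnight compound exposure, 37 °C, 5% CO2. Compound: 20 µM single dose, 1% DMSO. Read-out basis: GFP/RFP fluorescence ratio.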
ADAM10 counter – ADAM10 inhibitors, counter-screen for ADAM17 exosite inhibitor project, biochemical, FRET, human ADAM10; shares compounds with ADAM17 inh; recombinant ADAM10, EDANS/DABCYL FRET peptide cleavage, 3 h; inhibition, % at 6.95 µM; hit rate 47% among 2,900; AID 743256, 2014;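 active = mean inhibition over the triplicate runs exceeds the activity threshold set in the earlier primary screen, cut at about 20% in these data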;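 also: 0% = DMSO wells and 100% = marimastat wells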
ADAM17 confirm – ADAM17 inhibitors, hit retest, confirmation, biochemical, QFRET peptide cleavage. hit rate 65% among 2,900. shares compounds with ADAM17 inh. AID 743257, 2014. inhibition, % at 6.95 µM. recombinant ADAM17, EDANS/DABCYL QFRET peptide cleavage;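 active = mean inhibition across replicates above the hit cutoff set in the primary screen, cut at about 8.5% in these data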;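 also: 0% = DMSO wells and 100% = marimastat wells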
The depositor's hits bear a star; i = inactive; x = no result shown.

SMILES	ADAM17 inh	ADAM10 inh	MPTP inh	GRIN3A LBD mod	SKN-1 inh	MT1-MMP act inh	ADAM10 counter	ADAM17 confirm
CCOc1ccccc1OCC(=O)OCC(=O)c1c(N)n(CC(C)C)c(=O)n(C)c1=O	-6	-5	-1	-1	2	-1	x	x
Cc1cnc(NC(=O)CSc2ccc(Cl)cc2)s1	9.0*	9	1	6	8	-3	7	7
COc1ccc(NC(=O)CCSc2ccc(C)cc2)cc1S(=O)(=O)Nc1ccccc1Cl	4	16	17	2	-5	2	x	x
CC(C)Oc1ccc(C(=O)Nc2ccc(Cl)c(S(=O)(=O)Nc3ccc(Cl)cc3)c2)cc1	10*	18	41	20*	18	-28	26*	16*
O=C(Nc1nc(-c2ccccc2)cs1)C1COc2ccccc2O1 (configuration not stated)	14*	12	1	-2	20	3	44*	14*
COC(=O)CN=C1OC(=O)N2C(=O)C3=C4[C@@H](C[C@H]5C(=O)N(c6ccccc6)C(=O)[C@H]5[C@H]4[C@@]12Cc1ccccc1)[C@H]1C(=O)N(c2ccccc2)C(=O)[C@H]1[C@H]3C	9.8*	14	2	-2	15	-8	11	6
Nn1c(Cc2cccc3ccccc23)nnc1SCc1ccccc1	1	1	1	-3	-4	-1	x	x
O=C(Nc1ccc([N+](=O)[O-])cc1)Nn1cnnc1	10*	6	44	0	-25	-1	5	8
COc1cccc(/C=N/NC(=O)c2ccc3nc[nH]c3c2)c1	2	-4	1	4	-6	1	x	x
Cc1cc(Cl)ccc1OCCCC(=O)N1CCN(S(=O)(=O)c2ccccc2)CC1	9.9*	13	0	-2	-16	-1	30*	16*
COc1cc(/C=C/C(=O)NCC2CCCCC2)cc(OC)c1OC	-13	-54	-3	2	9	3	x	x
COc1cc(/C=N/NC(=O)CSc2cc(C)c(Br)cc2C)ccc1O	2	12	19	7	1	3	x	x
COc1ccc(N=C2SC(CC(=O)Nc3ccc(F)cc3)C(=O)N2Cc2ccco2)cc1 (configuration not stated)	12*	15	4	6	6	-2	18	13*
O=C(NCc1n[nH]c(=S)n1-c1cccc(C(F)(F)F)c1)c1ccc(S(=O)(=O)N2CCCCC2)cc1	13*	14	-1	-2	1	2	9	6
CC(=O)c1cccc(NC(=O)Nc2ccc(C(=O)N3CCOCC3)cc2)c1	-3	-3	1	0	2	-14	x	x
CCn1c(=O)c2sccc2n2c(CCCC(=O)N3CCN(c4ccccn4)CC3)nnc12	-4	-7	1	-1	-3	3	x	x
Cc1ccsc1C1Nc2ccccc2-c2nc3ccccc3n21 (configuration not stated)	i	i	0	-46	16	4	x	x
CO/N=C(\C)c1ncc(C(F)(F)F)cc1N1CCOCC1	0	-2	6	0	-11	-4	x	x
CCCN(CC(=O)Nc1ccccc1OC)C(=O)c1ccc2[nH]c3c(c2c1)CC(C)CC3 (configuration not stated)	13*	8	-1	-2	-1	x	29*	16*
COc1ccc(S(=O)(=O)NC(C)C(=O)Nc2ccccc2F)cc1 (configuration not stated)	0	-2	0	2	10	-4	x	x
CCC(=O)Oc1ccc(NC(=O)CSCc2ccccc2)cc1	1	4	0	-4	5	7	x	x
Cc1ccc(S(=O)(=O)C(c2ccccc2)c2c(C)noc2C)cc1 (configuration not stated)	3	3	-2	0	10	-2	x	x
Cn1ccc2c(-c3ccc(CO)cc3)cc3c(c21)C1CCC3O1 (configuration not stated)	-283	i	0	x	5	1	x	x
Nn1c(SCC(=O)NCCc2ccc(S(N)(=O)=O)cc2)nnc1C1CCCCC1	-1	-13	0	3	5	-1	x	x
CC(C)CC(=O)NC(=S)Nc1nc(-c2cccc3ccccc23)cs1	14*	20	2	-2	-8	x	17	8
SMILES	ADAM17 inh	ADAM10 inh	MPTP inh	GRIN3A LBD mod	SKN-1 inh	MT1-MMP act inh	ADAM10 counter	ADAM17 confirm
CCOC(=O)c1ccc(NC(=O)C2CCN(S(=O)(=O)c3ccccc3)CC2)cc1	-3	-6	0	-14	-3	2	x	x
CC(C)(C)NC(=O)CSc1nc(-c2ccc(F)cc2)cs1	9.1*	3	2	-1	10	2	3	0
COc1ccc(Nc2oc(COc3ccc(OC)cc3)nc2C#N)cc1	9.1*	14	7	-10	-23	-4	13	6
CCC1(CC)NC(=S)NC1=S	-1	-7	1	1	15	3	x	x
CC(=O)Nc1ccc(-c2ccnc3c2CC(C)(C(=O)NCCc2ccccc2)O3)cc1 (configuration not stated)	9.5*	-8	-1	x	-2	-7	11	7
CCOc1ccc(NC(=O)Nc2ccc(Cc3ccncc3)cc2)cc1	1	8	14	7	6	-12	x	x
Cc1ccc(S(=O)(=O)Nc2cc(=O)[nH]c(SCc3ccc(Cl)cc3)n2)cc1	12*	16	8	11*	4	-5	20*	17*
Cc1ccccc1C(=O)N1CCN(c2ccc(NC(=O)c3cccnc3)cc2)CC1	-1	5	1	-1	18	-2	x	x
NC(CSC1(c2cccc3ccccc23)c2ccccc2-c2ccccc21)C(=O)O (configuration not stated)	10*	-7	0	-11	7	1	13	10*
